{
  "source": "ChEMBL document CHEMBL5346889",
  "about": "“Discovery of 4-oxo-N-phenyl-1,4-dihydroquinoline-3-carboxamide derivatives as novel anti-inflammatory agents for the treatment of acute lung injury and sepsis” (Eur J Med Chem, 2023)",
  "key": {"J774.A1 [1]": {"system": "J774.A1", "experiment": "Antiinflammatory activity in LPS-induced mouse J774.A1 cells assessed as inhibition of LPS-induced IL-6 release at 10 uM preincubated for 30 mins followed by LPS stimulation for 24 hrs by ELISA method", "format": "functional", "details": "time 24.5 hrs", "in_short": "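J774A.1 macrophages pretreated 30 min at 10 μM, then challenged with LPS 0.5 μg/mL for 24 h at 37 °C, 5% CO2. Medium IL-6 and TNF-α measured by ELISA, normalized to total lysate protein.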"}, "THP-1": {"system": "THP-1", "experiment": "Antiinflammatory activity in LPS-induced human THP-1 cells assessed as inhibition of LPS-induced TNF-alpha transcription preincubated for 0.5 hrs followed by LPS stimulation for 6 hrs by RT-qPCR method", "format": "functional, cell-based", "details": "dose 5-10 µM, time 6.5 hrs", "in_short": "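J774A.1 or THP-1 cells pretreated 0.5 h at 10 or 5 μM, then LPS 0.5 μg/mL for 6 h. TRIzol RNA; IL-6, TNF-α and IL-1β transcripts by RT-qPCR, normalized to β-actin and control; 3 independent experiments, mean ± SEM.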"}, "J774.A1 [2]": {"system": "J774.A1", "experiment": "Inhibition of NF-kappaB pathway in LPS-induced mouse J774.A1 cells assessed as reduction in p65 nuclear translocation preincubated with compound for 2 hrs followed by LPS-stimulation and measured after 30 mins by Western blot analysis", "format": "cell-based", "details": "time 2.5 hrs"}, "Mus musculus [3]": {"system": "Mus musculus", "experiment": "Protection against LPS-induced C57/BL6 mouse acute lung injury model assessed as reduction in number of total cells in BALF at 20 mg/kg via oral gavage preincubated for 30 mins followed by LPS stimulation for 6 hrs", "format": "functional, organism-based", "details": "time 6.5 hrs", "in_short": "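Mice dosed 20 mg/kg by gavage (dexamethasone 20 mg/kg comparator), intratracheal LPS 5 mg/kg 30 min later, killed at 6 h. Right upper lobe fixed in paraformaldehyde, H&E; lung wet/dry ratio; BALF protein, total cells and neutrophils counted; n = 5 mice per group, mean ± SEM.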"}, "Mus musculus [4]": {"system": "Mus musculus", "experiment": "Protection against LPS-induced sepsis in C57/BL6 mouse model assessed as reduction in spleen enlargement at 20 mg/kg, po preincubated with compound followed by LPS stimulation for 1 hr", "format": "functional, organism-based", "in_short": "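Mice given 20 mg/kg orally, then intraperitoneal LPS 20 mg/kg 1 h later; n = 12 per group. Kidney, liver, heart and spleen weighed; spleen sections H&E-stained for histology.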"}, "[5]": {"experiment": "Half life in rat at 10 mg/kg, po", "format": "ADME, organism-based", "details": "in vivo", "in_short": "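Rats dosed intravenously at 1 mg/kg or orally at 10 mg/kg; plasma pharmacokinetic parameters AUC(0-t), Tmax, T1/2, Cmax and oral bioavailability F derived from the two routes.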"}, "Mus musculus [6]": {"system": "Mus musculus", "experiment": "Antiinflammatory activity in LPS-induced C57/BL6 mouse acute lung injury model assessed as decrease in IL-6 level in BALF at 20 mg/kg via oral gavage preincubated for 30 mins followed by LPS stimulation for 6 hrs by ELISA", "details": "time 6.5 hrs"}},
  "note": "The source made the active and inactive calls. No cut-off for these calls is given here.",
  "data": [
    {"smiles": "COc1cc2nccc(Oc3ccc(NC(=O)c4cn(-c5ccccc5)c5ccccc5c4=O)cc3)c2cc1OC", "values": [
      {"measurement": "inhibition at 10 µM", "setting": "J774.A1 [1]", "result": 75, "unit": "%"},
      {"measurement": "inhibition", "setting": "THP-1", "result": "Dose-Dependent Effect"},
      {"measurement": "inhibition", "setting": "J774.A1 [2]", "result": "Active"},
      {"measurement": "Activity", "setting": "Mus musculus [3]", "result": "Active"},
      {"measurement": "Activity", "setting": "Mus musculus [4]", "result": "Active"},
      {"measurement": "half-life", "setting": "[5]", "result": 11.8, "unit": "h"},
      {"measurement": "Activity", "setting": "Mus musculus [6]", "result": "Active"}
    ]}
  ]
}
